Laboratory results as given in ChEMBL document CHEMBL3046618, “Syntheses and biological activities of pyranyl-substituted cinnamates” (Biosci Biotechnol Biochem, 2001).

Tests used:
[Sclerotium] delphinii = Antifungal activity against Sclerotium delphinii assessed as fungal growth inhibition at 100 ppm relative to untreated control; type: functional; details: Agroathelia delphinii; read-out: GI
Summary of the method: (§1)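 Fungus precultured on potato dextrose agar (1.5% agar) for four days at 27°C before testing. Compounds tested at 100 ppm in triplicate. Growth inhibition (%) relative to untreated control.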

Rhizoctonia solani = experiment: Antifungal activity against Rhizoctonia solani assessed as fungal growth inhibition at 100 ppm relative to untreated control; type: functional; details: read-out: GI; summary of the method: as §1
Brassica rapa = experiment: Toxicity against Brassica rapa assessed as plant growth inhibition at 100 ppm relative to untreated control; type: organism-based; details: in vivo
Summary of the method: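 Seedlings held three days at 27°C in darkness, then radicle and hypocotyl lengths measured. Growth inhibition (%) calculated for each organ against control. Each experiment run three times.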

| Structure (SMILES) | inhibition of growth at 100 ppm ([Sclerotium] delphinii) [%] | inhibition of growth at 100 ppm (Rhizoctonia solani) [%] | growth inhibition (GI) (Brassica rapa) |
| --- | --- | --- | --- |
| Cc1cc(OC(=O)/C=C/c2ccccc2C)cc(=O)o1 | 20 | 70 | 80% |
| CC(C)c1ccc(/C=C/C(=O)Oc2cc(CCc3ccccc3)oc(=O)c2)cc1 | > 30 | 40 | 10% |
| Cc1cc(OC(=O)/C=C/c2ccc(F)cc2)cc(=O)o1 | 30 | 70 | > 50% |
| COc1cc(CCc2ccccc2)oc(=O)c1 [DIHYDRO-5,6-DEHYDROKAWAIN] | 50 | 50 | 0% |
| O=C(/C=C/c1ccccc1F)Oc1cc(CCc2ccccc2)oc(=O)c1 | 10 | 10 | 40% |
| Cc1cc(OC(=O)/C=C/c2ccc(Cl)cc2)cc(=O)o1 | 30 | > 60 | > 60% |
| Cc1cccc(/C=C/C(=O)Oc2cc(CCc3ccccc3)oc(=O)c2)c1 | 30 | 50 | 40% |
| Cc1cc(OC(=O)/C=C/c2ccccc2Cl)cc(=O)o1 | 20 | 60 | 20% |
| Cc1cc(OC(=O)/C=C/c2ccc(C(C)C)cc2)cc(=O)o1 | ≤ 50 | 80 | 20% |
| Cc1cccc(/C=C/C(=O)Oc2cc(C)oc(=O)c2)c1 | 40 | 70 | 40% |
| Cc1cc(OC(=O)/C=C/c2ccccc2)cc(=O)o1 | 20 | > 60 | 30% |
| Cc1ccccc1/C=C/C(=O)Oc1cc(CCc2ccccc2)oc(=O)c1 | 40 | 50 | > 60% |
| Cc1ccc(/C=C/C(=O)Oc2cc(CCc3ccccc3)oc(=O)c2)cc1 | ≤ 10 | 50 | 30% |
| Cc1cc(OC(=O)/C=C/c2cccc(Cl)c2)cc(=O)o1 | 40 | 60 | <= 70% |
| O=C(/C=C/c1ccc(F)cc1)Oc1cc(CCc2ccccc2)oc(=O)c1 | 10 | 10 | 40% |
| Cc1ccc(/C=C/C(=O)Oc2cc(C)oc(=O)c2)cc1 | 10 | 70 | 30% |
| Cc1cc(O)cc(=O)o1 [4-HYDROXY-6-METHYLPYRAN-2-ONE] | 20 | ≤ 10 | – |
| Cc1cc(OC(=O)/C=C/c2cccc(F)c2)cc(=O)o1 | 30 | > 60 | > 50% |
| O=C(/C=C/c1ccc(Cl)cc1)Oc1cc(CCc2ccccc2)oc(=O)c1 | > 30 | 10 | 20% |
| O=C(/C=C/c1ccccc1)Oc1cc(CCc2ccccc2)oc(=O)c1 | 30 | 20 | 30% |
| O=C(/C=C/c1cccc(Cl)c1)Oc1cc(CCc2ccccc2)oc(=O)c1 | 10 | 40 | 50% |
| O=C(/C=C/c1ccccc1Cl)Oc1cc(CCc2ccccc2)oc(=O)c1 | > 30 | 40 | 30% |
| Cc1cc(OC(=O)/C=C/c2ccccc2F)cc(=O)o1 | > 40 | 60 | 30% |
| O=C(/C=C/c1cccc(F)c1)Oc1cc(CCc2ccccc2)oc(=O)c1 | > 30 | 40 | 30% |
